Test results: PMC4077163 (Bioorganic & medicinal chemistry letters, 2014)
Square brackets hold non-standard residues; d marks the D form. Peptide text beside a SMILES is read from it. * marks the point of attachment. pY = N[C@@H](Cc1ccc(OP(=O)(O)O)cc1)C(=O)O; Hydrocinnamoyl = O=C(CCc1ccccc1)*; Ac6c = NC1(C(=O)O)CCCCC1; Cbz = O=C(OCc1ccccc1)*

Key:
Grb2 SH2 domain [1] = target: T1, Grb2 SH2 domain (Homo sapiens, UniProt P62993); test: Isothermal titration calorimetry; type: binding; details: for ΔG° / ΔH° / −TΔS°: ITC, 25 °C, HEPES (50 mM), NaCl (150 mM), pH 7.45 ± 0.05; for potency relative to indolyl compound 10: from ITC data of Table 1
T1 sequence (P62993 60-152 limits assumed): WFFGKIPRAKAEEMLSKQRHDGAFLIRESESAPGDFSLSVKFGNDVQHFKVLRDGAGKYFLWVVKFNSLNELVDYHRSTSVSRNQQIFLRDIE
Method in brief: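 Tripeptide phosphotyrosine-analogue ligands were titrated against the Grb2 SH2 domain by ITC at 25 °C in 50 mM HEPES, 150 mM NaCl, pH 7.45 ± 0.05. Ka, ΔG°, ΔH° and ΔS° were taken from the titrations. Each ligand had three or more runs. The n value of each run was normalized by adjusting ligand concentration, then the runs were averaged.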

Grb2 SH2 domain [2] = target: T1, Grb2 SH2 domain; test: Literature affinity; type: binding; details: ratio of literature IC50 values, more potent than 3

CC(=O)N[C@@H](Cc1ccc(OP(=O)(O)O)cc1)C(=O)NC1(C(=O)N[C@@H](CC(N)=O)C(N)=O)CCCCC1 [Compound 7] (HELM PEPTIDE1{[ac].[O=C([C@H](Cc1ccc(OP(=O)(O)O)cc1)N[*:1])[*:2]].[O=C(C1(N[*:1])CCCCC1)[*:2]].N.[am]}$$$$V2.0)
Kd (Grb2 SH2 domain [1]): 143 nM | ΔG° (Grb2 SH2 domain [1]): -9.3 ± 0.1 kcal/mol | ΔH° (Grb2 SH2 domain [1]): -8.5 ± 0.4 kcal/mol | −TΔS° (Grb2 SH2 domain [1]): -0.8 ± 0.4 kcal/mol

NC(=O)C[C@H](NC(=O)C1(NC(=O)[C@H](Cc2ccc(OP(=O)(O)O)cc2)NC(=O)OCc2ccccc2)CCCCC1)C(N)=O [Compound 8] (Cbz-[pY]-[Ac6c]-Asn-NH2)
Kd (Grb2 SH2 domain [1]): 154 nM | ΔG° (Grb2 SH2 domain [1]): -9.3 ± 0.1 kcal/mol | ΔH° (Grb2 SH2 domain [1]): -9.3 ± 0.3 kcal/mol | −TΔS° (Grb2 SH2 domain [1]): 0.0 ± 0.1 kcal/mol

NC(=O)C[C@H](NC(=O)C1(NC(=O)[C@H](Cc2ccc(OP(=O)(O)O)cc2)NC(=O)OCc2cccc(N)c2)CCCCC1)C(N)=O [Compound 9]
potency relative to 3 (Grb2 SH2 domain [2]): about 65 fold | Kd (Grb2 SH2 domain [1]): 114 nM | ΔG° (Grb2 SH2 domain [1]): -9.5 ± 0.1 kcal/mol | ΔH° (Grb2 SH2 domain [1]): -9.1 ± 0.5 kcal/mol | −TΔS° (Grb2 SH2 domain [1]): -0.4 ± 0.3 kcal/mol

Cn1cc(CCC(=O)N[C@@H](Cc2ccc(OP(=O)(O)O)cc2)C(=O)NC2(C(=O)N[C@@H](CC(N)=O)C(N)=O)CCCCC2)c2ccccc21 [Compound 10]
Kd (Grb2 SH2 domain [1]): 87.7 nM | ΔG° (Grb2 SH2 domain [1]): -9.6 ± 0.1 kcal/mol | ΔH° (Grb2 SH2 domain [1]): -10.0 ± 0.3 kcal/mol | −TΔS° (Grb2 SH2 domain [1]): +0.4 ± 0.1 kcal mol^−1

NC(=O)C[C@H](NC(=O)C1(NC(=O)[C@H](Cc2ccc(OP(=O)(O)O)cc2)NC(=O)CCc2ccccc2)CCCCC1)C(N)=O [Compound 11] (Hydrocinnamoyl-[pY]-[Ac6c]-Asn-NH2)
Kd (Grb2 SH2 domain [1]): 42.7 nM | ΔG° (Grb2 SH2 domain [1]): -10.1 ± 0.1 kcal/mol | ΔH° (Grb2 SH2 domain [1]): -9.5 ± 0.5 kcal/mol | −TΔS° (Grb2 SH2 domain [1]): -0.6 ± 0.1 kcal/mol | potency relative to indolyl compound 10 (Grb2 SH2 domain [1]): about two-fold more potent

NC(=O)C[C@H](NC(=O)C1(NC(=O)[C@H](Cc2ccc(OP(=O)(O)O)cc2)NC(=O)CCC2CCCCC2)CCCCC1)C(N)=O [Compound 12]
Kd (Grb2 SH2 domain [1]): 34.7 nM | ΔG° (Grb2 SH2 domain [1]): -10.2 ± 0.1 kcal/mol | ΔH° (Grb2 SH2 domain [1]): -10.0 ± 0.5 kcal/mol | −TΔS° (Grb2 SH2 domain [1]): -0.2 ± 0.1 kcal/mol | potency relative to indolyl compound 10 (Grb2 SH2 domain [1]): about two-fold more potent
